PMC10499406 (Clinical and Translational Science, 2023)
Where two headings read alike, the source gives them in different places.

Assays:
[1] = tested on: CYP3A4
[2] = tested on: IL‐1β; test: Ex vivo LPS/ATP stimulation of whole blood from participants: IL‐1β production; type: cell-based, human; conditions: for maximum mean inhibition of IL‐1β production: relative to baseline
Summary of the method: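 Whole blood from participants was drawn predose and at postdose timepoints. MAD dosing was oral 300 or 900 mg b.i.d. on days 1–6 plus one morning dose on day 7, fasted. Blood was stimulated ex vivo with an LPS plus ATP cocktail. Secreted IL-1β was the mean of two technical replicates. Inhibition = [1−(postdose/predose stimulated level)]×100%. IC90 came from a sigmoid Emax fit against time-matched plasma drug levels (HPLC-MS/MS).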

[3] = tested on: CYP3A4; test: In vitro CYP3A4 induction assays and preliminary PBPK modeling; type: in vitro ADME; conditions: unpublished data
[4] = Urinary PK; type: in vivo, human; conditions: multiple b.i.d. dosing (MAD)
[5] = 600 mg, high‐fat vs fasted
[6] = clinical; conditions: human, in vivo, po
[7] = clinical; conditions: human, in vivo, 600 mg, fasted period, n = 8, mean
[8] = for C min: steady‐state (day 7), n = 6, mean
[9] = clinical; conditions: human, in vivo, n = 6, mean; for AUC: AUC0–tau; for Cmax: C max
[10] = tested on: IL‐18; test: Ex vivo LPS/ATP stimulation of whole blood from participants: IL‐18 production; type: cell-based, human
[11] = cited from earlier work
[12] = Safety: adverse events and laboratory findings in healthy volunteers; type: in vivo, human
Summary of the method: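 Healthy volunteers receiving at least one dose of study drug formed the safety population. End points were incidence and severity of AEs, and baseline changes in vital signs, clinical laboratory tests and 12-lead ECG. DDI stage: one cohort of nine, test compound given fasted with co-administered midazolam. Other stages: single oral 150–1800 mg; 300 or 900 mg b.i.d.; 600 mg fasted then after high-fat meal.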

[13] = tested on: human whole blood; conditions: cited from earlier work
[14] = cynomolgus monkey, 4‐week study; cited from earlier work
[15] = for DN AUC0–last / CL/F: SAD, fasted, n = 6, mean
[16] = tested on: CYP3A4; test: clinical; conditions: human, in vivo
[17] = Plasma PK of metabolite indacenyl amine after GDC‐2394; type: in vivo, human
[18] = tested on: IL‐1β; conditions: patients with atherosclerosis and residual inflammation ref 8; cited from earlier work
[19] = 1‐hydroxymidazolam, day 10 vs day 1
[20] = midazolam 5 mg alone (reference, day 1), analyte 1‐hydroxymidazolam, n 9
[21] = single 150‐mg, 450‐mg and 900‐mg doses
[22] = single doses of 600 mg, both fasted and high‐fat periods
[23] = 300 mg, MAD 300 mg b.i.d., first dose (day 1)
[24] = 300 mg, MAD 300 mg b.i.d., steady‐state (day 7)
[25] = 900 mg, MAD 900 mg b.i.d., first dose (day 1)
[26] = 900 mg, MAD 900 mg b.i.d., steady‐state (day 7)

## OCc1ncc2n1-c1ccc(Cl)cc1C(c1ccccc1F)=NC2 [1‐hydroxymidazolam]
[1]; [19]
  AUC0–inf GMR: 90%
  AUC0–last GMR: 88%
  Cmax GMR: 92%
[1]; [20]
  AUC0–inf, geometric LS mean: 0.0203 µg·h/mL
  AUC0–last, geometric LS mean: 0.0188 µg·h/mL
  C max, geometric LS mean: 9.25 ng/mL

## CN[C@@H]1COc2c(S(=O)(=O)NC(=O)Nc3c4c(cc5c3CCC5)CCC4)cnn2C1 [GDC‐2394, (S)‐N‐((1,2,3,5,6,7‐hexahydro‐s‐indacen‐4‐yl)carbamoyl)‐6‐(methylamino)‐6,7‐dihydro‐5H‐pyrazolo[5,1‐b][1,3]oxazine‐3‐sulfonamide]
[2]; 300 mg b.i.d.
  mean inhibition of IL‐1β production sustained over the 7‐day dosing period: greater than 95%
[2]; 900 mg b.i.d.
  mean inhibition of IL‐1β production sustained over the 7‐day dosing period: greater than 99%
[2]; Homo sapiens, read-out: estimated plasma IC90 for IL‐1β inhibition
  IC90: ~2.5 µM
[2]; single 150‐mg dose
  maximum mean inhibition of IL‐1β production: greater than 97%
[2]; [21]
  time for which maximum mean IL‐1β inhibition was sustained: ~ 8 h
[2]; single 450‐mg dose
  maximum mean inhibition of IL‐1β production: greater than 97%
[2]; single 900‐mg dose
  maximum mean inhibition of IL‐1β production: greater than 99%
[2]; single dose of 1800 mg
  mean inhibition of IL‐1β production: greater than or equal to 99%
  time for which mean IL‐1β inhibition was sustained: ~ 24 h
[2]; [22]
  mean inhibition of IL‐1β production: greater than 99%
  time for which mean IL‐1β inhibition was sustained: 8 h
[3]
  CYP3A4 induction potential: mild‐to‐moderate
[1]; human, in vivo
  CYP3A4 induction potential / impact on systemic exposure of midazolam and 1‐hydroxymidazolam: minimal CYP3A4 induction potential
[1]; in vivo
  CYP3A4 induction potential / impact on systemic exposure of midazolam and 1‐hydroxymidazolam: did not have an apparent impact
[4]
  mean fraction of drug excreted in urine 0 to 12 h postdose on day 7, range: 12.3% to 14.8
[5]
  decrease of AUC0–inf with a high‐fat meal: 14%
  decrease of AUC0–last with a high‐fat meal: 14%
  decrease of Cmax with a high‐fat meal: ~ 16%
[6]
  half-life: 4.1 to 8.6 h
[6]; 150 mg
  AUC(0-t): 53.5 µg·h/mL
  Cmax: 8110 ng/mL
  Tmax: 2.1 h
  Vd/F: 16.7 L
  half-life: 4.1 h
[6]; 450 mg
  AUC(0-inf): 138 µg·h/mL
  AUC(0-t): 138 µg·h/mL
  Cmax: 22900 ng/mL
  Tmax: 2 h
  Vd/F: 30.2 L
  half-life: 5.8 h
[6]; 900 mg
  AUC(0-inf): 317 µg·h/mL
  AUC(0-t): 317 µg·h/mL
  Cmax: 50400 ng/mL
  Tmax: 2 h
  Vd/F: 34.9 L
  half-life: 6.8 h
[6]; 1800 mg
  AUC(0-inf): 739 µg·h/mL
  AUC(0-t): 738 µg·h/mL
  Cmax: 101000 ng/mL
  Tmax: 4 h
  Vd/F: 32.1 L
  half-life: 8.6 h
[7]; C max, FE 600 mg single dose
  Cmax: 28000 ng/mL
[7]; T 1/2, FE 600 mg single dose
  half-life: 5.3 h
[8]; MAD 300 mg b.i.d.
  C min: 1820 ng/mL
[8]; MAD 900 mg b.i.d.
  C min: 9080 ng/mL
[8]; MAD stage
  interindividual variability of PK parameters, %CVs: less than 50%
[8]; MAD, both cohorts, from trough concentrations
  likely achievement of steady‐state: ≤ 2 days
[8]; both MAD cohorts (300 and 900 mg b.i.d.), steady‐state vs day 1
  accumulation ratios for Cmax and AUC0–tau: ~ 1
[9]; [23]
  AUC: 82 µg·h/mL
  Cmax: 15300 ng/mL
[9]; [24]
  AUC: 92.2 µg·h/mL
  Cmax: 16400 ng/mL
[9]; [25]
  AUC: 301 µg·h/mL
  Cmax: 52700 ng/mL
[9]; [26]
  AUC: 327 µg·h/mL
  Cmax: 51000 ng/mL
[10]; 900‐mg b.i.d.
  mean inhibition of IL‐18 production across most of the 7‐day dosing period: greater than 99%
[10]; Homo sapiens, read-out: estimated plasma IC90 for IL‐18 inhibition
  IC90: ~2.5 µM
[10]; all SAD cohorts
  inhibition of IL‐18 production (in words): Near‐complete or complete inhibition
[10]; [21]
  time for which IL‐18 inhibition was sustained: ~ 8 h
[10]; single 1800‐mg dose
  time for which IL‐18 inhibition was sustained: ~ 24 h
[11]
  blood:plasma ratio: 0.6
[12]; DDI stage, after completion of GDC‐2394 dosing
  participants with events consistent with hepatic injury: Three
[12]; DDI stage, both participants
  time to recovery from severe DILI: ≤ 3 months
[12]; DDI stage, n = 9
  total number of events considered related to study treatment: 14
[12]; MAD 900 mg b.i.d., one subject, day 14
  peak elevation of ALT: 1.67 × the upper limit of normal [ULN]
[12]; MAD, all GDC‐2394 (n = 12)
  Subjects with at least one AE leading to dose modification/interruption: 0
  Subjects with at least one AE leading to withdrawal from treatment: 0
  Subjects with at least one AE with fatal outcome: 0
  Subjects with at least one grade 3–5 AE (at greatest intensity): 0
  Subjects with at least one related AE: 4 (33.3%)
  Subjects with at least one related serious AE: 0
  Subjects with at least one serious AE: 0
  Total number of AEs: 18
  Total number of deaths: 0
  Total number of subjects with at least one AE: 8 (66.7%)
  Total number of subjects withdrawn from study due to an AE: 0
[12]; SAD, all GDC‐2394 (n = 24)
  Subjects with at least one AE leading to dose modification/interruption: 0
  Subjects with at least one AE leading to withdrawal from treatment: 0
  Subjects with at least one AE with fatal outcome: 0
  Subjects with at least one grade 3–5 AE (at greatest intensity): 0
  Subjects with at least one related AE: 6 (25.0%)
  Subjects with at least one related serious AE: 0
  Subjects with at least one serious AE: 0
  Total number of AEs: 22
  Total number of deaths: 0
  Total number of subjects with at least one AE: 14 (58.3%)
  Total number of subjects withdrawn from study due to an AE: 0
[13]
  in vitro human whole blood IC90: 0.639 µg/mL
[13]; read-out: in vitro human whole blood IC90
  IC90: 1.48 µM
[14]
  no‐observed‐adverse‐effect level (NOAEL): 600 mg/kg/day
[15]; 150‐mg starting dose
  observed AUC relative to the preclinical prediction: approximately three‐fold
[15]; single oral 150 mg
  DN AUC0–last: 356 ng·h/mL/mg
[15]; single oral 450 mg
  CL/F: 3390 mL/h
  DN AUC0–last: 307 ng·h/mL/mg
[15]; single oral 900 mg
  CL/F: 3040 mL/h
  DN AUC0–last: 352 ng·h/mL/mg
[15]; single oral 1800 mg
  CL/F: 2590 mL/h
  DN AUC0–last: 410 ng·h/mL/mg
[15]; single oral doses 150–1800 mg
  increases in systemic exposure with dose (dose‐normalized Cmax and AUC0–last): approximately dose proportional
[15]; single oral doses across 150–1800 mg
  apparent clearance, range of mean values: 2590 to 3390 mL/h

## Cc1ncc2n1-c1ccc(Cl)cc1C(c1ccccc1F)=NC2 [Midazolam, midazolam, reference compound]
[16]
  AUC(0-inf): 0.056 µg·h/mL
  AUC(0-t): 0.0538 µg·h/mL
  Cmax: 25.6 ng/mL
[16]; 5 mg
  AUC(0-inf): 0.0578 µg·h/mL
  AUC(0-t): 0.0534 µg·h/mL
  Cmax: 22.9 ng/mL
[1]; human, in vivo
  AUC0–inf GMR: 97%
  AUC0–inf GMR (test/reference), estimate: 0.97
  AUC0–last GMR: 101%
  AUC0–last GMR (test/reference), estimate: 1.01
  C max GMR (test/reference), estimate: 1.12
  Cmax GMR: 112%

## Nc1c2c(cc3c1CCC3)CCC2 [indacenyl amine, 1,2,3,5,6,7‐hexahydro‐s‐indacen‐4‐amine]
[17]; MAD 900‐mg b.i.d. cohort
  day 7 predose indacenyl amine concentration, range: 65.8 to 158 ng/mL
[17]; human, plasma, oral
  half-life: 36 to 49 h

## canakinumab: an anti‐IL‐1β antibody
[18]
  frequency of cardiovascular events: significantly reduced
